These results are taken from ChEMBL document CHEMBL4680310, “Identification of N-acyl-N-indanyl-α-phenylglycinamides as selective TRPM8 antagonists designed to mitigate the risk of adverse effects” (Bioorg Med Chem, 2021).

Active and inactive are the calls of the source. No cut-off for these calls is given here.

The target of series [1] is T1, Nuclear receptor subfamily 1 group I member 2 (Homo sapiens, UniProt O75469).
T1 sequence (O75469 whole entry): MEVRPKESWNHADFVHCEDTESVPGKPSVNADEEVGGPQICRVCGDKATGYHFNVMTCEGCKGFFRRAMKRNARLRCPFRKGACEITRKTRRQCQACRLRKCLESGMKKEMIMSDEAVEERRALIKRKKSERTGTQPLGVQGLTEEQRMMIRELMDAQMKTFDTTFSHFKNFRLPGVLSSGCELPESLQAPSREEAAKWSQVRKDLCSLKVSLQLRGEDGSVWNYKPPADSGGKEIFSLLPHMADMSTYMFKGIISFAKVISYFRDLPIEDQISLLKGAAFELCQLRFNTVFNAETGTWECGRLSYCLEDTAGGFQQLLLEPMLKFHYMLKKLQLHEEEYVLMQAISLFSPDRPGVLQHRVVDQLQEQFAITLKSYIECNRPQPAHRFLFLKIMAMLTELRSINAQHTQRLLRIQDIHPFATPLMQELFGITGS
Nature of the series: Activation of human PXR ligand binding domain incubated for 1 hr by TR-FRET assay. It is filed as ADME. (In general: In TR-FRET formats the signal depends on donor and acceptor labels being close together.)

The target of another series is CYP3A4 (Homo sapiens, UniProt P08684). Nature of the series: Inhibition of CYP3A4 in human liver microsomes assessed as reduction in 1'-hydroxymidazolam formation using midazolam as substrate at 10 uM preincubated with enzyme and NADPH followed by substrate addition and measured after 10 mins by HPLC/MS-MS analysis relative to control. It is filed as ADME. Conditions: probe midazolam (1'-hydroxymidazolam formation). The method in brief: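 Compound at 100 µM was pre-incubated at 37 °C with human liver microsomes (0.5 mg/mL) in 0.1 M phosphate pH 7.4 with 5 mM MgCl₂ and 1 mM NADPH. The mix was then diluted 10-fold into 25 µM midazolam in the same buffer and incubated 10 min at 37 °C. Ice-cold acetonitrile stopped the reaction. 1′-Hydroxymidazolam was quantified by HPLC-MS/MS, with ketoconazole (1 µM) as reference inhibitor.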
Chain of CYP3A4 (P08684 whole entry): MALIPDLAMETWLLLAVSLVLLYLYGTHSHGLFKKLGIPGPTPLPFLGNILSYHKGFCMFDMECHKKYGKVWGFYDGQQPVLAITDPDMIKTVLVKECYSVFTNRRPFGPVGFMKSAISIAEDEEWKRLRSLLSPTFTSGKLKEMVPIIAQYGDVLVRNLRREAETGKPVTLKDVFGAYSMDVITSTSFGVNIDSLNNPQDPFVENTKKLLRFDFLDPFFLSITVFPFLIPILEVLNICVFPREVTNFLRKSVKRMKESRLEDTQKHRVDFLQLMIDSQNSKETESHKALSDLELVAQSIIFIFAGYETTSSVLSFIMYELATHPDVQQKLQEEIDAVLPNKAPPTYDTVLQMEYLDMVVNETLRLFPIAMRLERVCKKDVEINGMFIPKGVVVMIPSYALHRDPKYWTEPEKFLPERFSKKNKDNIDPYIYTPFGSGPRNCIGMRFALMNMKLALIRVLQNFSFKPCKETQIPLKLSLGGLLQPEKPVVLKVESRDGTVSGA
For orientation: Liver microsomes are a subcellular fraction often used to study metabolism.

A short description of series [2]: In vivo antagonist activity at TRPM8 in Sprague-Dawley rat assessed as inhibition of icilin-induced wet dog shakes at 10 mg/kg, po administered 1 hr prior to icilin administration and measured after 5 mins for 5 mins. It is filed as functional. Conditions: 1.167 h, time 70 min. The method, boiled down:
(§1)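 Female rats received vehicle or compound orally. After 1 or 4 h, icilin (1 mg/mL in PEG 400) was given intraperitoneally. Wet-dog shakes were counted for 5 min, starting 5 min after icilin. Results are percent inhibition versus vehicle-treated counts, mean ± SEM (n = 5).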

Series [3] relates to Rattus norvegicus. Nature of the series: Inhibition of overactive bladder activity in Sprague-Dawley rat assessed as inhibition of cold-induced voiding behaviour by measuring mean voided volume at 10 mg/kg, po administered 1 hr prior to cold exposure and measured at 2 mins interval for 4 hrs (reference value: 0.57 +/- 0.05 ml). In kind it is functional. Conditions: time 5 hrs.

For series [4], the system named is Rattus norvegicus. The series can be described thus: Inhibition of overactive bladder activity in Sprague-Dawley rat assessed as inhibition of cold-induced voiding behaviour by measuring reduction in voiding frequency at 10 mg/kg, po administered 1 hr prior to cold exposure and measured at 2 mins interval for 4 hrs. It is filed as functional, organism-based. Particulars: time 5.0 hrs.

The subject of series [5] is Rattus norvegicus. The series can be described thus: Inhibition of overactive bladder activity in Sprague-Dawley rat assessed as inhibition of cold-induced voiding behaviour by measuring total voided volume at 10 mg/kg, po administered 1 hr prior to cold exposure and measured at 2 mins interval for 4 hrs (reference value: 5.57 +/-0.27 ml). It is filed as functional. Conditions: time 5 hrs.

The nature of series [6]: Drug uptake in rat brain measured after 4 hrs. In kind it is ADME, tissue-based. Conditions: read-out: Drug uptake.
The nature of series [7]: Plasma concentration in rat measured after 4 hrs. In kind it is ADME, cell-free.
Series [8] in a line: Ratio of drug level in rat brain to plasma measured after 4 hrs. In kind it is ADME, cell-free. Particulars: read-out: BPR.
Series [9] is described as follows: In vivo antagonist activity at TRPM8 in Sprague-Dawley rat assessed as inhibition of icilin-induced wet dog shakes at 10 mg/kg, po administered 4 hrs prior to icilin administration and measured after 5 mins for 5 mins. In kind it is functional. Particulars: 4.167 h, time 250 min. The method, boiled down: as §1
Series [10] deals with Transient receptor potential cation channel subfamily M member 8 (Homo sapiens, UniProt Q7Z2W7). Nature of the series: Antagonist activity at human TRPM8 transfected in HEK293T cells assessed as reduction in menthol-induced calcium influx measured after 60 mins by Fluo-4 AM dye based fluorescence analysis. It is filed as cell-based.
Chain of Transient receptor potential cation channel subfamily M member 8 (Homo sapiens, UniProt Q7Z2W7) (Q7Z2W7 whole entry): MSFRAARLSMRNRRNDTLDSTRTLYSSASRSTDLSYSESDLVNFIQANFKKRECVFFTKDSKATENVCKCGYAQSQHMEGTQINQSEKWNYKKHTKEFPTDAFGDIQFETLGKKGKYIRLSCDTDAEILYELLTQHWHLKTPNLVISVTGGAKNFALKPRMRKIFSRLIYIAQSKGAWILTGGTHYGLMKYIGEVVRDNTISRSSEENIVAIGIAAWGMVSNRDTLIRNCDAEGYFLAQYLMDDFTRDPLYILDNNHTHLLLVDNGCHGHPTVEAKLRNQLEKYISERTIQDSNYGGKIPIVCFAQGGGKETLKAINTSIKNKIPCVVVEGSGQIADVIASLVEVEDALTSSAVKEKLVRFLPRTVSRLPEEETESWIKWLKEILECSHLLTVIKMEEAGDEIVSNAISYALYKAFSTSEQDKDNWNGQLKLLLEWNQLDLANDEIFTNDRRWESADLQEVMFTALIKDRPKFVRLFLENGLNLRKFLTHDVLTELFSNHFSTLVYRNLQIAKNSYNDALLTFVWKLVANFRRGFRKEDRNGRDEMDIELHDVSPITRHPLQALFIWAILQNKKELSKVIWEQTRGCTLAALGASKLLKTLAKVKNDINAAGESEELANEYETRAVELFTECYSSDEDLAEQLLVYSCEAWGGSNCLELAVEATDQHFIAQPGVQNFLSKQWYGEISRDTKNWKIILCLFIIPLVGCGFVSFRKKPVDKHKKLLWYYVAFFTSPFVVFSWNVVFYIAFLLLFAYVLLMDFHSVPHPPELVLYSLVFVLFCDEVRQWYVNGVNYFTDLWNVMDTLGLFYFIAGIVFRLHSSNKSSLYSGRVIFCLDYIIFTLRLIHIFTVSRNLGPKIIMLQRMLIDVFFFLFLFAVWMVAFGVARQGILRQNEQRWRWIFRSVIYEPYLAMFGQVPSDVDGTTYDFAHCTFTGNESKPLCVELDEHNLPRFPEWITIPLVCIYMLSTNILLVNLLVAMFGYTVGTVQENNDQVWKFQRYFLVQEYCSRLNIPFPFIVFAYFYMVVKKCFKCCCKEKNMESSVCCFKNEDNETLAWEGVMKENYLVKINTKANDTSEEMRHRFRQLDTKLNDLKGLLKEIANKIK
The nature of series [11]: Toxicity in mouse assessed as convulsions at 300 mg/kg, po. In kind it is organism-based. Conditions: in vivo.
The target of series [12] is Transient receptor potential cation channel subfamily M member 8 (Rattus norvegicus, UniProt Q8R455). Nature of the series: Antagonist activity at rat TRPM8 transfected in HEK293T cells assessed as reduction in menthol-induced calcium influx measured after 60 mins by Fluo-4 AM dye based fluorescence analysis. In kind it is cell-based. The method, boiled down:
(§2)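 HEK293T cells were seeded at 5 × 10⁴ cells/well in DMEM with 10% FBS and transfected 4 h later. The vectors were pcDNA3.1 for TRPM8, TRPA1 and TRPV4, and pCI-neo for TRPV1. After 2 days, cells were dye-loaded for 60 min at 37 °C: Fluo-4 AM for TRPM8, TRPA1 and TRPV1, Fura-2 AM for TRPV4. Calcium was read on an FDSS reader. IC50 came from nonlinear regression, mean ± SEM (n = 3).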

Series [13] is described as follows: Cmax in Sprague-Dawley rat at 3 mg/kg, po measured upto 6 hrs by LC-MS/MS analysis. It is filed as ADME, organism-based. On the set-up: route oral, dose 3 mg/kg, time <=6. Conditions: in vivo. The method in brief:
(§3)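 Rats were given a single oral or intravenous dose. Blood was taken from the jugular vein at 2, 15 and 30 min and at 1, 2, 4 and 6 h. Plasma levels were measured by LC-MS/MS. Each parameter was calculated from the mean plasma concentration of three animals.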

Series [14] can be described thus: Tmax in Sprague-Dawley rat at 3 mg/kg, po by LC-MS/MS analysis. It is filed as ADME, organism-based. Particulars: in vivo, time <=6 hrs. The method in brief:
as §3

Series [15] can be described thus: AUC (0 to infinity) in Sprague-Dawley rat at 1 mg/kg, iv by LC-MS/MS analysis. In kind it is ADME, organism-based. Particulars: in vivo. On the set-up: time infinity, route intravenous, dose 1 mg/kg. The method, boiled down:
as §3

Series [16] is described as follows: AUC (0 to infinity) in Sprague-Dawley rat at 3 mg/kg, po by LC-MS/MS analysis. It is filed as ADME, organism-based. On the set-up: time infinity, route oral, dose 3 mg/kg. Particulars: in vivo. The method in brief: as §3
Series [17] is described as follows: Half life in Sprague Dawley rat at 1 mg/kg, iv by LC-MS/MS analysis. It is filed as ADME, organism-based. Conditions: in vivo. The method in brief: as §3
The nature of series [18]: Total clearance in Sprague-Dawley rat at 1 mg/kg, iv measured upto 6 hrs by LC-MS/MS analysis. It is filed as ADME, organism-based. Conditions: in vivo. The method, boiled down: as §3
The nature of series [19]: Volume of distribution at steady state in Sprague-Dawley rat at 1 mg/kg, iv measured upto 6 hrs by LC-MS/MS analysis. Conditions: in vivo, read-out: Vdss. In kind it is ADME, organism-based. The method in brief: as §3
Series [20] can be described thus: Oral bioavailability in Sprague-Dawley rat at 3 mg/kg measured upto 6 hrs by LC-MS/MS analysis. Conditions: in vivo. It is filed as ADME, organism-based. The method, boiled down: as §3
Series [21] deals with Transient receptor potential cation channel subfamily A member 1 (Homo sapiens, UniProt O75762). The series can be described thus: Inhibition of human TRPA1 transfected in HEK293T cells assessed as reduction in AITC-induced calcium influx measured after 60 mins by Fluo-4 AM dye based fluorescence analysis. It is filed as cell-based. The method in brief:
as §2

In series [22] the target is Transient receptor potential cation channel subfamily V member 1 (Homo sapiens, UniProt Q8NER1). Nature of the series: Inhibition of human TRPV1 transfected in HEK293T cells assessed as reduction in capsaicin-induced calcium influx measured after 60 mins by Fluo-4 AM dye based fluorescence analysis. It is filed as cell-based. The method in brief:
as §2

Series [23] deals with Transient receptor potential cation channel subfamily V member 4 (Homo sapiens, UniProt Q9HBA0). Nature of the series: Inhibition of human TRPV4 transfected in HEK293T cells assessed as reduction in RN1747-induced calcium influx measured after 60 mins by Fura-2 AM dye based fluorescence analysis. In kind it is cell-based. The method, boiled down:
as §2

Chain of Transient receptor potential cation channel subfamily M member 8 (Rattus norvegicus, UniProt Q8R455) (Q8R455 whole entry): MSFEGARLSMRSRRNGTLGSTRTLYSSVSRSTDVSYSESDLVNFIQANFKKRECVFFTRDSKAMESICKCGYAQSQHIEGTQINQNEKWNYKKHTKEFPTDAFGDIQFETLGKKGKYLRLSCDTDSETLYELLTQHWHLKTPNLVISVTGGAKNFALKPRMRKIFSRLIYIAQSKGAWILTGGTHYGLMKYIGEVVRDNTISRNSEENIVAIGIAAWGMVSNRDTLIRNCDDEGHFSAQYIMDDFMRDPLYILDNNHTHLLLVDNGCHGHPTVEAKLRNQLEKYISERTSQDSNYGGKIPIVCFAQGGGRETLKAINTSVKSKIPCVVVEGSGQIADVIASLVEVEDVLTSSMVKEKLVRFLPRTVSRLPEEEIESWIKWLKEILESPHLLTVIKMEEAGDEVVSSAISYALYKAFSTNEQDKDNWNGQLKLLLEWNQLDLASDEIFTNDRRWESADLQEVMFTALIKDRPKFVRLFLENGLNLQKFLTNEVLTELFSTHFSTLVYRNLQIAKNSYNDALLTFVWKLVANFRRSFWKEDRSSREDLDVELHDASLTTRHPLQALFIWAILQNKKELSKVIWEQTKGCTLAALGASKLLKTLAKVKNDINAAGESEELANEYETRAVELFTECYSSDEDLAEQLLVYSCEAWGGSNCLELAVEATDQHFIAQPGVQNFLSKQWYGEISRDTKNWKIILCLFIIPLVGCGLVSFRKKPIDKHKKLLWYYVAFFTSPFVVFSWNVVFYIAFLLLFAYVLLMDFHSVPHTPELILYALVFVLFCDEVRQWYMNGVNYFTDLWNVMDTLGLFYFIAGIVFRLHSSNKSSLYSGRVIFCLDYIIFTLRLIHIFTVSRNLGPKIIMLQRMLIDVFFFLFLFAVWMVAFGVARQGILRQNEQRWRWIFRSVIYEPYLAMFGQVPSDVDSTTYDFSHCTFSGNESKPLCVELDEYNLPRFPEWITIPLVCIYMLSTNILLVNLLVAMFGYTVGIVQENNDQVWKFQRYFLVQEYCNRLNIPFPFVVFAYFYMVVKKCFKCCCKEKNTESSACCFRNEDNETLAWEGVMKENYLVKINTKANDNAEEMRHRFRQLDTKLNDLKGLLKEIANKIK
Chain of Transient receptor potential cation channel subfamily V member 1 (Q8NER1 whole entry): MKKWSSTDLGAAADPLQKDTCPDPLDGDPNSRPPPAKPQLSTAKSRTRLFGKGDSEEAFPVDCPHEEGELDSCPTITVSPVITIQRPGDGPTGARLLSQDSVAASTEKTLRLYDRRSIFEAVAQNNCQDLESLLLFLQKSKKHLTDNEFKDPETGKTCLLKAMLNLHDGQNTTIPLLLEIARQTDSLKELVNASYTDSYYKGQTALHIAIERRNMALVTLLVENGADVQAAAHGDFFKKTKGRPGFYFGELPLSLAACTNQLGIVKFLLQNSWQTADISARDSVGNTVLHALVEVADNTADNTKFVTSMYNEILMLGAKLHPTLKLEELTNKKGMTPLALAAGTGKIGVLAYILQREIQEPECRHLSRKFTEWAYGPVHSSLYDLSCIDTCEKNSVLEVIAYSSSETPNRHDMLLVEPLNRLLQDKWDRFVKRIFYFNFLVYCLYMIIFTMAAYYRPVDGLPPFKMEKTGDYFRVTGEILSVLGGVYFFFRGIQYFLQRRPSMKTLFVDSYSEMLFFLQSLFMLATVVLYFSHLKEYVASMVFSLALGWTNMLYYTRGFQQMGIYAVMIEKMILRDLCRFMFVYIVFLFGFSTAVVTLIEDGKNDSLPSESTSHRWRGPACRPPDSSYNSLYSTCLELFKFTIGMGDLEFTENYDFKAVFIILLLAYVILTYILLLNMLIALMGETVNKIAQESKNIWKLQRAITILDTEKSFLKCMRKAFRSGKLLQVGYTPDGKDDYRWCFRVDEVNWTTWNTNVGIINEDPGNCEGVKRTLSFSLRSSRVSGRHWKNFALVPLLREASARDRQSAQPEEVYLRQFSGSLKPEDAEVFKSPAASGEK
Chain of Transient receptor potential cation channel subfamily A member 1 (O75762 whole entry): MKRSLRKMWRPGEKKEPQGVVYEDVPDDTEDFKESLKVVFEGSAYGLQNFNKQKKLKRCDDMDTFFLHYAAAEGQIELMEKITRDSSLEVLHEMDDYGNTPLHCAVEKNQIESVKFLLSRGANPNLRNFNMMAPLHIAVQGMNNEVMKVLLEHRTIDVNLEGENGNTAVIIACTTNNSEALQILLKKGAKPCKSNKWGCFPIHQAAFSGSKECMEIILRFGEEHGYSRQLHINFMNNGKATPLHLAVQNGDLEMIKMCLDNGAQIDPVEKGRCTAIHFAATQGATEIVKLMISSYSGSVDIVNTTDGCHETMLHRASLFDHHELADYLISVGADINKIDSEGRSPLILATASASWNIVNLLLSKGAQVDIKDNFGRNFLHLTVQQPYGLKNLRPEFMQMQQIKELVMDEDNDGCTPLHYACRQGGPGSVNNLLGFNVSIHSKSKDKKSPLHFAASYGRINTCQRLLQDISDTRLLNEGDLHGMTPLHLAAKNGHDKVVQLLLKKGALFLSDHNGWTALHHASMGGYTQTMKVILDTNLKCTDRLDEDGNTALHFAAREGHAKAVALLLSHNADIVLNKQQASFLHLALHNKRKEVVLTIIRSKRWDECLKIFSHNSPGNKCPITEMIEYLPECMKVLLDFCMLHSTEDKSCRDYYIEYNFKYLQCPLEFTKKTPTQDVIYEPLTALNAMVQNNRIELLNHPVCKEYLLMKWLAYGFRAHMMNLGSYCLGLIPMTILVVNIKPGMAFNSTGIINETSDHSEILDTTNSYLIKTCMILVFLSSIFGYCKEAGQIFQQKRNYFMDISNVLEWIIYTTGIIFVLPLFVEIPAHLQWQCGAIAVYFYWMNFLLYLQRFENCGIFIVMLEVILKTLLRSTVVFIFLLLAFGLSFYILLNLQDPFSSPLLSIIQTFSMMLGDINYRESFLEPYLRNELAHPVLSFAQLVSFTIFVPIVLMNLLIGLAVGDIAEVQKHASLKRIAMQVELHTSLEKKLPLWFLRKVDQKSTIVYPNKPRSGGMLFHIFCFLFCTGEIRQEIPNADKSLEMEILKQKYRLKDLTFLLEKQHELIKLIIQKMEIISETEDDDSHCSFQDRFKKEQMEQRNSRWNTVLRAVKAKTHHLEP

One may read the EC50 as the concentration that produces a half-maximal response. Read a low EC50 as an effect from little substance. What is called inhibition is the percentage by which the read-out fell short of the control. By inhibition in vivo is commonly meant how much of the control response was suppressed. Turning to `C[C@H](c1cc(F)cc(F)c1)N(C(=O)c1ccccc1)[C@@H](C(N)=O)c1ccccc1`, the EC50 in [1] was 10.3 µM. At CYP3A4, the inhibition at 10 min, 10 µM came to 27%. In addition, the figures for the inhibition in vivo at 10 mg/kg in [2] and in series [9] were 100% and 97%, respectively. In addition, the Activity with Rattus norvegicus [3] came out at 0.75 mL; in the series with Rattus norvegicus [5], 5.81 mL. Also, the inhibition entry in the series on Rattus norvegicus [4] was “Active”. Also, the figures for the concentration at 4 h in series [6] and in [7] were 171 µM and 103 µM, respectively. Also, the Kp at 4 h in [8] is 1.66.

The IC50 is the point on the concentration scale where inhibition reaches its midpoint. As to `NC(=O)[C@@H](c1ccccc1)N(C(=O)c1ccccc1)[C@@H]1CCc2ncccc21`, the half-inhibitory concentration (IC50) in series [10] stood at 19.5 µM.

Consider `NC(=O)[C@@H](c1ccccc1)N(C(=O)c1cccnc1)[C@@H]1CCc2c(F)cc(F)cc21`, for which, in series [1], it took 47 µM to reach a half-maximal effect (EC50).

With `NC(=O)[C@@H](c1ccccc1)N(C(=O)c1cccnc1N)[C@@H]1CCc2c(F)cc(Cl)cc21`, the inhibition at 10 min, 10 µM on CYP3A4 was 18%.

As to `C[C@H](c1cc(F)cc(F)c1)N(C(=O)c1ccccc1O)[C@@H](C(N)=O)c1ccccc1`, in series [1], the EC50 turned out to be 12 µM.

`COc1ncccc1C(=O)N([C@@H]1CCc2c(F)cc(Cl)cc21)[C@@H](C(N)=O)c1ccccc1`: the inhibition at 10 min, 10 µM on CYP3A4 came to 22%.

For the compound `NC(=O)[C@@H](c1ccccc1)N(C(=O)c1cccnc1)[C@@H]1CCc2c(F)cc(Cl)cc21`, a half-maximal response in series [1] (EC50) required 131 µM. The inhibition at 10 min, 10 µM at CYP3A4 is 65%. Besides, the Activity entry in [11] is listed as “Non-Toxic”.

The Cmax is the peak of the concentration-time curve. In general, Tmax refers to the time at which the peak concentration occurs. One may read the AUC(0-inf) as total exposure, with the tail of the curve extrapolated. Low readings indicate low exposure, high ones high exposure. As a reminder, the half-life is how long it takes for the measured level to halve. A high value points to slow loss. In general, clearance refers to a measure of how efficiently the substance is removed, as volume per time. Read a high clearance as a high capacity for elimination. The term bioavailability denotes the share of a dose that reaches the circulation, judged against a reference dose that is usually intravenous. Higher therefore signals much systemic uptake. As for `Cc1ncccc1C(=O)N([C@@H]1CCc2c(F)cc(Cl)cc21)[C@@H](C(N)=O)c1ccccc1`, the inhibition at 10 min, 10 µM on CYP3A4 amounted to 17%. Further, the IC50 in series [12] was 0.08 µM; in [21], more than 30 µM; in series [22], more than 30 µM; in series [23] it was more than 30 µM. Further, the concentration in series [13] peaked (Cmax) at 466 ng/mL. Besides, the Tmax in series [14] is 40 min. Besides, the AUC(0-inf) in series [15] is 674 ng·h/mL; in [16] it was 1110 ng·h/mL. In addition, in series [17], the half-life is 64 min. The compound further showed a clearance in series [18] of 25 mL/min/kg. In series [19], the Vd amounted to 1.89 L/kg. The compound further came in with a bioavailability in series [20] of 55%. For the same compound, in [11], the Activity result was “Non-Toxic”.
